Assay results as given in ChEMBL document CHEMBL1135752, “Pyrazolopyrimidine-2,4-dione sulfonamides: novel and selective calcitonin inducers” (J Med Chem, 2002).

Assays:
[1] = Ability to increase Human calcitonin secretion; format: functional
Procedure, shortened: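 Calcitonin secretion assay with radioimmunoassay read-out, measuring the rise in cellular levels and secretion of human CT. Compound tested at 30 µM. Value is the ratio of secretion with compound to secretion in untreated control; average precision error reported as 10-33%.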

Phosphodiesterase 4 [2] = molecular target: T1, Phosphodiesterase 4 (Homo sapiens, UniProt P27815+Q08499+Q07343+Q08493); assay: Percent Rolipram activity of a standard U937 cell phosphodiesterase 4 (PDE4) enzyme assay at 30 uM of compound; format: cell-based; settings: U-937
Procedure, shortened: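 U937 cell PDE4 enzyme assay with compound at 30 µM. Activity is scaled and reported as percent of rolipram activity.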

Phosphodiesterase 4 [3] = molecular target: T1, Phosphodiesterase 4; assay: Inhibition of phosphodiesterase 4 (PDE4); format: protein assay
[4] = Increased transcription of human calcitonin luciferase reporter gene at 30 uM; format: functional
Procedure, shortened: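 Luciferase reporter gene under control of the human calcitonin gene/promoter, used to measure transcription activation. Compound tested at 30 µM. Read-out is the transcription activation ratio: luciferase activity with compound divided by luciferase activity in untreated control.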

| Structure (SMILES) | CTS increase [1] | Activity (Phosphodiesterase 4 [2]) [%] | IC50 (Phosphodiesterase 4 [3]) [µM] | CT-luci TAR [4] [T/C] |
| --- | --- | --- | --- | --- |
| CCCCn1c(=O)c2cn(S(=O)(=O)CCCCl)nc2n(CCCC)c1=O | 2.7 | 66 | 4.9 | 1.9 |
| CCCCn1c(=O)c2cn(S(=O)(=O)c3ccccc3C#N)nc2n(CCCC)c1=O | 3.4 | 32 |  | 3.6 |
| CCCCn1c(=O)c2nn(S(=O)(=O)c3ccc4ccccc4c3)cc2n(CCCC)c1=O | 4.9 | 66 |  | 1.8 |
| CCCCn1c(=O)c2nn(S(=O)(=O)c3ccc(C(C)(C)C)cc3)cc2n(CCCC)c1=O | 4.5 | 37 |  | 2.3 |
| CCCCn1c(=O)c2cn(S(=O)(=O)c3ccc(C(C)(C)C)cc3)nc2n(CCCC)c1=O | 2.9 | 57 |  | 2.6 |
| CCCCn1c(=O)c2nn(S(=O)(=O)CCCCl)cc2n(CCCC)c1=O | 4.4 | 69 | 4.9 | 1.3 |
| CCCCn1c(=O)c2nn(S(=O)(=O)c3cccc(C(F)(F)F)c3)cc2n(CCCC)c1=O | 3.8 | 32 |  | 1.8 |
| CCCCn1c(=O)c2c(ncn2CC(C)=O)n(CCCC)c1=O | 3.5 | 100 |  | 2.1 |
| CCCCn1c(=O)c2cn(S(=O)(=O)Cc3ccccc3)nc2n(CCCC)c1=O | 3.4 | 52 |  | 2 |
| CCCCn1c(=O)c2cn(S(C)(=O)=O)nc2n(CCCC)c1=O | 3.9 | 93 |  | 1.8 |
| CCCCn1c(=O)c2nn(S(=O)(=O)c3cccc4cccnc34)cc2n(CCCC)c1=O | 3.8 | 59 |  | 2.2 |
| CCCCn1c(=O)c2nn(S(=O)(=O)c3cc(Cl)c(Cl)s3)cc2n(CCCC)c1=O | 3.4 | 59 |  | 1.7 |
| CCCCn1c(=O)c2nn(S(=O)(=O)Cc3ccccc3)cc2n(CCCC)c1=O | 2.6 | 65 |  | 1.5 |
| CCCCn1c(=O)c2cn(S(=O)(=O)c3cccc4cccnc34)nc2n(CCCC)c1=O | 4.8 | 96 |  | 2.9 |
| CCCCn1c(=O)c2cn(S(=O)(=O)c3cc(Cl)c(Cl)s3)nc2n(CCCC)c1=O | 3 | 16 |  | 3.2 |
| CCCCn1c(=O)c2nn(S(C)(=O)=O)cc2n(CCCC)c1=O | 0.9 | 60 |  | 2.1 |
